Experimental data: ChEMBL document CHEMBL4145666, “In Search of Selectivity in Inhibition of ADAM10” (ACS Med Chem Lett, 2018)
Activity calls are given as the source filed them. The rule behind the calls is not given here.

Columns and labels:
[1] = biological target: Matrix metalloproteinase-14 (Homo sapiens) (UniProt P50281); assay: Inhibition of recombinant human MMP14 catalytic domain (89 to 265 residues) expressed in Escherichia coli using MOCAc-Pro-Leu-Gly-Leu-A2pr(Dnp)-Ala-Arg-NH2 as substrate at 10 uM by fluorescence spectrophotometric method relative to control
Procedure, shortened: (§1)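 Single inhibitor concentration of 10 μM, reported as percent inhibition. Enzymes and substrates as in earlier work, with inhibition run by a previously reported protocol.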

[2] = biological target: T1, Disintegrin and metalloproteinase domain-containing protein 9 (Homo sapiens) (UniProt Q13443); assay: Inhibition of recombinant human C-terminal His10-tagged ADAM9 (Ala206 to Asp697 residues) expressed in mouse cells using McaPLAQAV-Dpa-RSSSR-NH2 as substrate at 10 uM by fluorescence spectrophotometric method relative to control; procedure, shortened: as §1
T1 sequence (whole entry): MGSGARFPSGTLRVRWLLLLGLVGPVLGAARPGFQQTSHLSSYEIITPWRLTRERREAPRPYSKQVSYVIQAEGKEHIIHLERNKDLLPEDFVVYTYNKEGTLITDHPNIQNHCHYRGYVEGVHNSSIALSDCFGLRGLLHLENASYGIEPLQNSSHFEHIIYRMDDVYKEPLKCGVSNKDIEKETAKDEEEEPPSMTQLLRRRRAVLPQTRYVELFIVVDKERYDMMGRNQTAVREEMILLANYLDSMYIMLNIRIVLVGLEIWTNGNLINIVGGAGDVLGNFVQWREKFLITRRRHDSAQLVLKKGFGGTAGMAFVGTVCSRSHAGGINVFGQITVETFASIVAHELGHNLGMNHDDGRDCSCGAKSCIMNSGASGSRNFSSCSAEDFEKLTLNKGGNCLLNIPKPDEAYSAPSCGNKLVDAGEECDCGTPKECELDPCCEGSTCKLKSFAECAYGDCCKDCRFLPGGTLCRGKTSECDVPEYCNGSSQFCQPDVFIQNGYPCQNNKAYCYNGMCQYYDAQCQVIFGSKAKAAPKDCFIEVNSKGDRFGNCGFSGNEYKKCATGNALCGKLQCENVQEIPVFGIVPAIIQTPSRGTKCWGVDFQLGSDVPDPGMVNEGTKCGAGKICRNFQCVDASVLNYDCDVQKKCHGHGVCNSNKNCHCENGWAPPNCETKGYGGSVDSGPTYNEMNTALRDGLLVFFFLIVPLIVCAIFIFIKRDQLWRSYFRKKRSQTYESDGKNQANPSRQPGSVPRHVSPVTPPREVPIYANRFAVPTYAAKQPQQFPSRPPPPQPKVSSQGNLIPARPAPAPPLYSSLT

[3] = AUC (0 to last) in CD-1 mouse plasma at 10 mg/kg, ip by UPLC analysis; type: ADME, organism-based; set-up: dose 10 mg/kg, time 0 - last, route intraperitoneal
Procedure, shortened: (§2)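 Male CD-1 mice, 6–7 weeks old, about 30 g, fed and watered ad libitum. Single dose of 10 mg/kg ip or 25 mg/kg sc, given as 100 μL formulation; n = 3 per time point per route. At set times, blood was taken by cardiac puncture with heparinized syringes and spun to plasma. Brains were harvested after transcardiac saline perfusion, weighed and flash-frozen. Brain levels are in pmol/mg tissue.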

[4] = Elimination half life in CD-1 mouse brain at 10 mg/kg, ip by UPLC analysis; type: ADME, organism-based; details: read-out: beta t1/2; procedure, shortened: as §2
[5] = Ratio of AUC (0 to infinity) in brain to plasma in CD-1 mouse at 25 mg/kg, sc by UPLC analysis; type: ADME, organism-based; details: read-out: Ratio AUC
Procedure, shortened: (§3)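 Male CD-1 mice (6–7 weeks, about 30 g) received one dose: 10 mg/kg ip or 25 mg/kg sc, with n = 3 per time point per route. At set times, plasma came from heparinized cardiac-puncture blood. Brain was taken after transcardiac saline perfusion, weighed and flash-frozen. Brain levels were in pmol/mg tissue, plasma in μM. Value is AUCbrain/AUCplasma.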

[6] = Ratio of AUC (0 to infinity) in brain to plasma in CD-1 mouse at 10 mg/kg, ip by UPLC analysis; type: ADME, organism-based; details: read-out: Ratio AUC; procedure, shortened: as §3
Mus musculus = assay: Time at which brain concentration stays above in-vitro Ki for ADAM10 in CD-1 mouse at 10 mg/kg, ip by UPLC analysis; type: ADME, organism-based; details: in vivo; procedure, shortened: as §2
[7] = AUC (0 to last) in CD-1 mouse brain assessed per mg tissue at 25 mg/kg, sc by UPLC analysis; type: ADME, organism-based; details: in vivo; procedure, shortened: as §2
[8] = biological target: Disintegrin and metalloproteinase domain-containing protein 17 (Homo sapiens, UniProt P78536); assay: Inhibition of recombinant human C-terminal His6-tagged ADAM17 (Arg215 to Asn671 residues) expressed in baculovirus infected Sf21 cells using Mca-PLAQAV-Dpa-RSSSR-NH2 as substrate by fluorescence spectrophotometric method
Procedure, shortened: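 Enzymes and their substrates were obtained as in earlier work, and inhibition was run by a previously reported protocol. Ki values were measured in triplicate.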

[9] = Elimination half life in CD-1 mouse brain at 25 mg/kg, sc by UPLC analysis; type: ADME, organism-based; details: read-out: beta t1/2; procedure, shortened: as §2
[10] = AUC (0 to infinity) in CD-1 mouse plasma at 25 mg/kg, sc by UPLC analysis; type: ADME, organism-based; set-up: dose 25 mg/kg, route subcutaneous, time infinity; procedure, shortened: as §2
[11] = Primary phase half life in CD-1 mouse plasma at 10 mg/kg, ip by UPLC analysis; type: ADME, organism-based; details: read-out: alphat1/2; procedure, shortened: as §2
[12] = AUC (0 to infinity) in CD-1 mouse brain assessed per mg tissue at 10 mg/kg, ip by UPLC analysis; type: ADME, organism-based; set-up: dose 10 mg/kg, route intraperitoneal, time infinity; details: in vivo; procedure, shortened: as §2
[13] = biological target: T2, Interstitial collagenase (Homo sapiens) (UniProt P03956); assay: Inhibition of recombinant human MMP1 catalytic domain (Phe100 to Gln268 residues) expressed in Escherichia coli at 10 uM using McaKPLGL-Dpa-AR-NH2 as substrate by fluorescence spectrophotometric method; procedure, shortened: as §1
T2 sequence (whole entry): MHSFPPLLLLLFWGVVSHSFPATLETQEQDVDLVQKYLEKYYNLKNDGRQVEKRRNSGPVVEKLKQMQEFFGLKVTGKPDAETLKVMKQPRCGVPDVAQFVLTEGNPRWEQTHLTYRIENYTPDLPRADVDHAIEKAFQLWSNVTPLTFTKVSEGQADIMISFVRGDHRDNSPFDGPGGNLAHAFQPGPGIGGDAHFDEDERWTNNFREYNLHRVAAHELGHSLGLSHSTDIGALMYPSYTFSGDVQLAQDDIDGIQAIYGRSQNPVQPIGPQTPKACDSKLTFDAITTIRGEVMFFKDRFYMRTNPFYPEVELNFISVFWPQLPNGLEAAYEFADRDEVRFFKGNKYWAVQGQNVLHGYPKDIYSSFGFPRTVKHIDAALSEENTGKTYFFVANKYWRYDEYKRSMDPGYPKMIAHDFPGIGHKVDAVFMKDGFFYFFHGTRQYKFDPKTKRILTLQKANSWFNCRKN

[14] = Primary phase half life in CD-1 mouse plasma at 25 mg/kg, sc by UPLC analysis; type: ADME, organism-based; details: read-out: alphat1/2; procedure, shortened: as §2

Chain of Disintegrin and metalloproteinase domain-containing protein 17 (P78536 whole entry, the tested form may be a part): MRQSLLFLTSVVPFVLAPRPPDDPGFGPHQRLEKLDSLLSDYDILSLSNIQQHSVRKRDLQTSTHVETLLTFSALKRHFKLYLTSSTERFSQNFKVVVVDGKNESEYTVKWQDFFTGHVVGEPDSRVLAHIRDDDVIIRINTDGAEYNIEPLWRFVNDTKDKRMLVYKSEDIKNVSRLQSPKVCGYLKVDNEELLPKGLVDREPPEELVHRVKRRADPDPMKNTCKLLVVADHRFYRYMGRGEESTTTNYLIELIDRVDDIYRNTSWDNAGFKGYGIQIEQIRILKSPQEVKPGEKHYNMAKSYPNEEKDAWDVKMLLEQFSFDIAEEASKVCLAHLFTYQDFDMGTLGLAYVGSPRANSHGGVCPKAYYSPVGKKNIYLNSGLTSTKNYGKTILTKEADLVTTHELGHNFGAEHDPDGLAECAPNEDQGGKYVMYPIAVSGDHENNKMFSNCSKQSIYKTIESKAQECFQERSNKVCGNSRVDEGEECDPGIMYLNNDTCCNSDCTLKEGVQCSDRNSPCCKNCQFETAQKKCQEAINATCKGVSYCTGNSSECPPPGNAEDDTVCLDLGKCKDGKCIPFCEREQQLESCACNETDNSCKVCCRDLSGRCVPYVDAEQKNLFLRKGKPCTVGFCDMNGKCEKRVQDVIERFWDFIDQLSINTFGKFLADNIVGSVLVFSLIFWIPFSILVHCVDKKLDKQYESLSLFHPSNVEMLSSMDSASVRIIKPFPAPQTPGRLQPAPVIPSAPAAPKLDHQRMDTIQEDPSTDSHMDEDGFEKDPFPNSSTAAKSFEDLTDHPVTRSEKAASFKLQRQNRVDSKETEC

Question: With `O=C(NO)[C@H]1C[C@H](OC(=O)N2CCCC2)CC[C@@H]1C(=O)N1CCC(c2ccccc2)CC1` as the compound, how does the inhibition [1] read?
Answer: Its inhibition is 19%.

Question: What about the inhibition [2] of the same compound?
Answer: The inhibition was 15%.

Question: What about the AUC(0-t) [3] of the same compound?
Answer: Its AUC(0-t) is 2.58 µM·h.

Question: And the half-life [4]?
Answer: Its half-life is 3.4 h.

Question: And the Kp [5]?
Answer: Its Kp is 0.0693.

Question: And the Kp [6]?
Answer: Its Kp is 0.0761.

Question: And the Time (Mus musculus)?
Answer: Its Time is 20 min.

Question: And the AUClast [7]?
Answer: Its AUClast is 51.2 pmol·min.

Question: What about the Ki [8] of the same compound?
Answer: The Ki was 900 nM.

Question: What about the half-life [9] of the same compound?
Answer: The half-life was 10.5 h.

Question: And the AUC(0-inf) [10]?
Answer: Its AUC(0-inf) is 18.5 µM·h.

Question: And the half-life [11]?
Answer: Its half-life is 0.207 h.

Question: And the AUC [12]?
Answer: Its AUC is 14 pmol·min/mg.

Question: What about the inhibition [13] of the same compound?
Answer: Its inhibition is “inactive”.

Question: And the half-life [14]?
Answer: The half-life was 0.257 h.
